According to ChEMBL document CHEMBL3120050, “Synthesis, receptor affinity and effect on pentylenetetrazole-induced seizure threshold of novel benzodiazepine analogues: 3-Substituted 5-(2-phenoxybenzyl)-4H-1,2,4-triazoles and 2-amino-5-(phenoxybenzyl)-1,3,4-oxadiazoles” (Bioorg Med Chem, 2014):

Key:
[1] = Displacement of [3H]flumazenil from GABAA/BZD receptor in Sprague-Dawley rat cortical membrane after 35 mins by competition binding assay
Method in brief: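 Cortex from male Sprague-Dawley rats (300-350 g), homogenized in Tris-HCl, washed, and preincubated 30 min at 37°C; membranes stored at -20°C and used within 1-15 days. 100 µg membrane protein incubated with 8.6×10^-5 nmole [3H]-flumazenil plus increasing test ligand in 50 mM Tris-HCl pH 7.4 (0.5 mL), 30°C, 35 min. Stopped by centrifugation. Excess diazepam defined nonspecific binding. Triplicates; IC50 = 50% inhibition of specific binding.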

[2] = test system: Mus musculus; experiment: Anticonvulsant activity in NMRI mouse assessed as pentylenetetrazole-induced clonic seizure threshold at 5 mg/kg, ip administered 60 mins before pentylenetetrazole challenge; assay type: functional; conditions: route intraperitoneal
Method in brief: (§1)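 Male NMRI mice (24-30 g), at least eight per group, each used once. Compounds dispersed in 0.5% CMC and given i.p. in 10 ml/kg, 60 min before PTZ. PTZ (0.5% in saline) infused i.v. into the tail vein at 0.5 ml/min in unrestrained animals until forelimb clonus then full body clonus. Threshold = minimal PTZ dose (mg/kg) for clonic seizure, expressed as % and compared with CMC group; mean ± SEM.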

[3] = test system: Mus musculus; experiment: Anticonvulsant activity in NMRI mouse assessed as pentylenetetrazole-induced clonic seizure threshold at 10 mg/kg, ip administered 60 mins before pentylenetetrazole challenge; assay type: functional; conditions: route intraperitoneal; method in brief: as §1
[4] = test system: Mus musculus; experiment: Anticonvulsant activity in NMRI mouse assessed as pentylenetetrazole-induced clonic seizure threshold at 20 mg/kg, ip administered 60 mins before pentylenetetrazole challenge; assay type: functional; conditions: route intraperitoneal; method in brief: as §1

SMILES | IC50 [1] [nM] | Kd [1] [nM] | Activity [2] [%] | Activity [3] [%] | Activity [4] [%]
Clc1ccc(Cc2nnc(SCc3ccccc3)[nH]2)c(Oc2ccccc2Cl)c1 | 2.23 | 1.36 | 112.52 | 122.18 | 128.77
CSc1nnc(Cc2ccc(Cl)cc2Oc2ccccc2F)[nH]1 | 3.78 | 2.32 | 110.43 | 121.41 | 135.53
CCSc1nnc(Cc2ccc(Cl)cc2Oc2ccccc2F)[nH]1 | 1.32 | 0.8 | 125.52 | 144.44 | 141.4
CCCSc1nnc(Cc2ccc(Cl)cc2Oc2ccccc2F)[nH]1 | 1.97 | 1.21 | 119.45 | 127.32 | 133.41
Fc1ccccc1Oc1cc(Cl)ccc1Cc1nnc(SCc2ccccc2)[nH]1 | 0.892 | 0.544 | 165.66 | 168.6 | 178.53
Nc1nnc(Cc2ccccc2Oc2ccccc2)o1 | 1.9 | 1.17 | 131.63 | 142.52 | 174.36
Nc1nnc(Cc2ccc(Cl)cc2Oc2ccccc2Cl)o1 | 1.75 | 1.1 | 125.22 | 132.44 | 170.25
Nc1nnc(Cc2ccc(Cl)cc2Oc2ccccc2F)o1 | 1.89 | 1.16 | 111.61 | 128.95 | 154.23
CCOc1nnc(Cc2ccccc2Oc2ccccc2)[nH]1 | 3.49 | 2.14 | 122.56 | 125.79 | 143.52
CCOc1nnc(Cc2ccc(Cl)cc2Oc2ccccc2Cl)[nH]1 | 2.13 | 1.3 | 120.06 | 122.29 | 134.63
CCOc1nnc(Cc2ccc(Cl)cc2Oc2ccccc2F)[nH]1 | 2.07 | 1.26 | 110.82 | 115.67 | 138.25
S=c1[nH]nc(Cc2ccccc2Oc2ccccc2)[nH]1 | 3.1 | 1.9 | 126.2 | 141.88 | 160.47
S=c1[nH]nc(Cc2ccc(Cl)cc2Oc2ccccc2Cl)[nH]1 | 1.78 | 1.09 | 124.08 | 138.87 | 158.77
Fc1ccccc1Oc1cc(Cl)ccc1Cc1n[nH]c(=S)[nH]1 | 1.36 | 0.836 | – | – | –
CSc1nnc(Cc2ccccc2Oc2ccccc2)[nH]1 | 1.38 | 0.84 | 120.26 | 132.83 | 147.06
CCSc1nnc(Cc2ccccc2Oc2ccccc2)[nH]1 | – | – | 132.47 | 141.9 | 168.55
CCCSc1nnc(Cc2ccccc2Oc2ccccc2)[nH]1 | 1.24 | 0.75 | 127.77 | 139.38 | 157.5
c1ccc(CSc2nnc(Cc3ccccc3Oc3ccccc3)[nH]2)cc1 | 2.07 | 1.27 | 129.27 | 139.21 | 143.4
CSc1nnc(Cc2ccc(Cl)cc2Oc2ccccc2Cl)[nH]1 | 2.52 | 1.54 | 125.02 | 131.61 | 169.89
CCSc1nnc(Cc2ccc(Cl)cc2Oc2ccccc2Cl)[nH]1 | 1.63 | 1 | 133.58 | 139.99 | 173.98
CCCSc1nnc(Cc2ccc(Cl)cc2Oc2ccccc2Cl)[nH]1 | 1.35 | 0.82 | 117.68 | 125.29 | 134.09
CN1C(=O)CN=C(c2ccccc2)c2cc(Cl)ccc21 [DIAZEPAM] | 2.86 | 1.75 | – | – | –
